Results published in ChEMBL document CHEMBL1124999, “3-Phenyl analogues of 2-[[[2-(2,6-dimethoxyphenoxy)ethyl]amino]-methyl]-1,4-benzodioxan (WB 4101) as highly selective alpha 1-adrenoceptor antagonists” (J Med Chem, 1990).

Columns and labels:
[1] = molecular target: T1, Adrenergic receptor alpha-2 (Rattus norvegicus, UniProt P22086+P19328+P22909); experiment: pA2 value was measured in aAlpha-2 adrenergic receptor against clonidine in rat vas deferens.
T1 sequence (P22086 whole entry): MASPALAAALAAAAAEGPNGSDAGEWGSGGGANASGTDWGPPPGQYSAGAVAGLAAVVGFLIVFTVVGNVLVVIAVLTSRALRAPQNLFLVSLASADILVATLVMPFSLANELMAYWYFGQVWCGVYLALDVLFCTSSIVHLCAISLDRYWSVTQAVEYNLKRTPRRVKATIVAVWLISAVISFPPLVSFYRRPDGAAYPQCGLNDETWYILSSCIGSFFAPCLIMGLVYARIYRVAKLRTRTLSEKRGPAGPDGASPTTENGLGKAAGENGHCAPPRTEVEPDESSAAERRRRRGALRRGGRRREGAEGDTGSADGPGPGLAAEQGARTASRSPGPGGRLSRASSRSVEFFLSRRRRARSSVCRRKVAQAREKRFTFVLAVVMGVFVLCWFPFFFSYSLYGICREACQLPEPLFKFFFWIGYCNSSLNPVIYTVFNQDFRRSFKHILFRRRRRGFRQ
T1 sequence (P19328 whole entry): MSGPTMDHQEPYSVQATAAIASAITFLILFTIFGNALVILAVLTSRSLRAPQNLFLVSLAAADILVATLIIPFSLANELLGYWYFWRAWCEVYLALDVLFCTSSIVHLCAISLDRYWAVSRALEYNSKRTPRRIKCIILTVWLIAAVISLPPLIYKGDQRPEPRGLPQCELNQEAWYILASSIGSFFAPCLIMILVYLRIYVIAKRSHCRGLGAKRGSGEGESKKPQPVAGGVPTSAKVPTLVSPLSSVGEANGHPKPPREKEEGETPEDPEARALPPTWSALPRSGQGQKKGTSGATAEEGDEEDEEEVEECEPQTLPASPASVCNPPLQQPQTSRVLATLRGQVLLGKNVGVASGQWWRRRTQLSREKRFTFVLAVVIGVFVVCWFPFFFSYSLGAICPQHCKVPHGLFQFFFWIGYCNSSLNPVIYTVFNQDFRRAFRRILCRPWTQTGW
T1 sequence (P22909 whole entry): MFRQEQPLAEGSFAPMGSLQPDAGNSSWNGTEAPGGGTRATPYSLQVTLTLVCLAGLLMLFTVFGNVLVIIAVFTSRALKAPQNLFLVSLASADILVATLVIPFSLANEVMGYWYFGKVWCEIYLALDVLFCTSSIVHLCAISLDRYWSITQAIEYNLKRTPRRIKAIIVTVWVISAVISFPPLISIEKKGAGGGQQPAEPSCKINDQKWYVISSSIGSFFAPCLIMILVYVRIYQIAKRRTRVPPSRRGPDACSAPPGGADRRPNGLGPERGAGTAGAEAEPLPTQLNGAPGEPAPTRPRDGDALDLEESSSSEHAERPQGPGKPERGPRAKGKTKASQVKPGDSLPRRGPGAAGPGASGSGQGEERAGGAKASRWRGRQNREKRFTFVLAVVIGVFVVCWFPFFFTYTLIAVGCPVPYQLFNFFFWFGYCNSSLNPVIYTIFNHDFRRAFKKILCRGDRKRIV
Procedure, shortened: (§1)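 Schild analysis with slope constrained to -1.0. Log(DR−1) was measured at three antagonist concentrations for α1 (norepinephrine) and four for α2 (clonidine), each tested at least five times. DR is the agonist ED50 with antagonist divided by that without. Curve parallelism was checked by linear regression (p < 0.05). Values are ± standard error of estimate.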

[2] = molecular target: T2, Adrenergic receptor alpha-1 (Rattus norvegicus, UniProt P15823+P23944+P43140); experiment: pA2 value was measured in Alpha-1 adrenergic receptor against norepinephrine in rat vas deferens.; procedure, shortened: as §1
T2 sequence (P15823 whole entry): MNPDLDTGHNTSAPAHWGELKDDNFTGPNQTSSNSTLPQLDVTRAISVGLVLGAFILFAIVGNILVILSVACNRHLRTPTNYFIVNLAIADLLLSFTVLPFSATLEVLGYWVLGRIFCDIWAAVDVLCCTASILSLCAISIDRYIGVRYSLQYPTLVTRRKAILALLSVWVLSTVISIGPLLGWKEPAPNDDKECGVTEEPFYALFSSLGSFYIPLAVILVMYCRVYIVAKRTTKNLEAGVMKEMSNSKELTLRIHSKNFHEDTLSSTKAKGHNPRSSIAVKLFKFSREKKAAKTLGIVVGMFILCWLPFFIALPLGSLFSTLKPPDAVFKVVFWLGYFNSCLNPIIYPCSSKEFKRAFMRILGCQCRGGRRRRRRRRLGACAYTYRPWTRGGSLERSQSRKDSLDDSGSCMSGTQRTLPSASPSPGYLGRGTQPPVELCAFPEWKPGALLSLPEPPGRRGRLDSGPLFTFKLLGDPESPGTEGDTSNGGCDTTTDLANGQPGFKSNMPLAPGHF
T2 sequence (P23944 whole entry): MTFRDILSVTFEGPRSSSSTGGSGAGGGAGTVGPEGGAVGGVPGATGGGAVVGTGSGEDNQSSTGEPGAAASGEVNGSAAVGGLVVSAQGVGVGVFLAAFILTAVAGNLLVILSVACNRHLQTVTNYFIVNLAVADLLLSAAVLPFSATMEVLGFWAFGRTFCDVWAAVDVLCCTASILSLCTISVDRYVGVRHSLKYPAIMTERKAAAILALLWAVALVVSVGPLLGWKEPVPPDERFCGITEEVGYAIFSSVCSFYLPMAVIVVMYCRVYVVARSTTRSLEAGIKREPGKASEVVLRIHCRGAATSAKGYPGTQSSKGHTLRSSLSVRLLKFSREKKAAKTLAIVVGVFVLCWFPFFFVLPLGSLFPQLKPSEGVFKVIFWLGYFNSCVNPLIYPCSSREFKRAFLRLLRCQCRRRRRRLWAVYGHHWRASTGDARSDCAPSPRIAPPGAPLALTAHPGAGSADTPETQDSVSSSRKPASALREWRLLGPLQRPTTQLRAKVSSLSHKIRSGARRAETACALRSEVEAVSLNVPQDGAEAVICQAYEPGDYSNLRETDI
T2 sequence (P43140 whole entry): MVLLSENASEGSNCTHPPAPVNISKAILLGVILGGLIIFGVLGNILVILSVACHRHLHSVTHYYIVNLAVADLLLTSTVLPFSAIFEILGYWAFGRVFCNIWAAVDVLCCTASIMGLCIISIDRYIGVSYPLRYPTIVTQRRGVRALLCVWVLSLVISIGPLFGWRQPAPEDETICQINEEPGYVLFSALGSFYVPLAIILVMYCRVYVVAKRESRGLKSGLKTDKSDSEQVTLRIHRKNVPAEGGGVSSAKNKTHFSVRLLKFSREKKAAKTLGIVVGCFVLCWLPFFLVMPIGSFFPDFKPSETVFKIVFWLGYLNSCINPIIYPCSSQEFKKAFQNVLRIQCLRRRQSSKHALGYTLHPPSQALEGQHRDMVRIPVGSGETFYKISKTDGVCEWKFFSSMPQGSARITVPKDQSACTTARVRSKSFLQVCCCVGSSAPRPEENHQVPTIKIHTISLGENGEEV

[3] = molecular target: T1, Adrenergic receptor alpha-2; experiment: pA2 value was measured in Alpha-2 adrenergic receptor against clonidine in rat vas deferens.; procedure, shortened: as §1
[4] = Selectivity ratio (alpha1/alpha2) of the compound
Procedure, shortened: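 α1/α2 selectivity is the antilog of the difference between pA2 at α1- and α2-adrenoreceptors. Each pA2 comes from Schild plots against norepinephrine (α1) or clonidine (α2).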

[5] = molecular target: T2, Adrenergic receptor alpha-1; experiment: pIC50 value was measured in Alpha-1 adrenergic receptor against norepinephrine in rat vas deferens.

In the case of `COc1cccc(OC)c1OCCNC[C@H]1Oc2ccccc2OC1c1ccccc1` (stereo partly specified), the pA2 [1] is reported as 6.4 and the pA2 [2] is reported as 9.3.
`COc1cccc(OC)c1OCCNC[C@H]1Oc2ccccc2O[C@@H]1c1ccccc1` gave a pA2 [3] of 4.22, a Selectivity ratio [4] of 23400 and a pA2 [2] of 8.59.
For `COc1cccc(OC)c1OCCNC[C@H]1C(=O)c2ccccc2O[C@@H]1c1ccccc1`, the pA2 [3] was 4.85, the Selectivity ratio [4] was 2630 and the pA2 [2] was 8.27.
In the case of `COc1cccc(OC)c1OCCNC[C@H]1Oc2ccccc2O[C@H]1c1ccccc1`, the pA2 [3] is reported as 4.49, the Selectivity ratio [4] is reported as 6 and the pIC50 [5] is reported as 5.29.
